The values that follow come from PubChem BioAssay AID588478 (ICCB-Longwood Screening Facility, Harvard Medical School, 2011).

The campaign covered roughly 330,000 compounds. About 1,100 (0.33%) were called active. This is one part of a sample in which actives are shown more often than they occur.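 Rule for the calls: active = mean inhibition over replicate wells above about 20% (limit read from the data); inactive = the rest.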

Ubiquitin carboxyl-terminal hydrolase isozyme L5 (Homo sapiens), sequence (Q9Y5K5 whole entry, looked up): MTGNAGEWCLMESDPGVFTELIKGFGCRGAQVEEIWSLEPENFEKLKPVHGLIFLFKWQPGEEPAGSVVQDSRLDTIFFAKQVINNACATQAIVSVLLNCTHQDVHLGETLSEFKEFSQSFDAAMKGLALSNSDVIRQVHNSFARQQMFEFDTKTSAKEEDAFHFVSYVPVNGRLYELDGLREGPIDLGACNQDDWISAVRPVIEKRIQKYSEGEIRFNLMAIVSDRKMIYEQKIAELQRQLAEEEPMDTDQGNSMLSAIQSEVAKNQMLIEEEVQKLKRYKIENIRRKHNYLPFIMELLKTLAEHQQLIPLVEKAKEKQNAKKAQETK

For the experiment, the target named is Ubiquitin carboxyl-terminal hydrolase isozyme L5 (Homo sapiens) (UniProt Q9Y5K5). As to the kind of experiment: proteasome-bound UCH37 DUB activity blockers – biochemical, Ub-AMC cleavage, fluorescence, primary screen (AID 588478).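 Note: 0% = compound-free wells with enzyme and 100% = wells lacking proteasome.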 Particulars: purified proteasome/UCH37, Ub-AMC cleavage fluorescence; stronger effect = higher value; concentration not given here. The method in brief:
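Assay system: Proteasome-bound UCH37. Buffer or medium: pH 7.4 Tris-HCl (50 mM) with ovalbumin, ATP-MgCl2, DTT. Incubation: 30 min preincubation with enzyme, 25 min cleavage at room temperature. Measured by: fluorescence, ex 355 nm, em 460 nm. Read-out basis: percent inhibition. Control set: wells without proteasome as full block, compound-free enzyme plus substrate as uninhibited.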
By inhibition is commonly meant the change of the read-out against control, counted positive when it falls. Take `CC(=N/N=C1/NC(=O)C(CC(=O)NCc2ccccc2)S1)C(C)C` (stereo unspecified): the inhibition was 3.63% (inactive).

`O=C1c2ccccc2NC(c2ccc(-c3cccc(Cl)c3)o2)N1O` (stereo unspecified): the inhibition is -14.2% (inactive).

For the compound `Cc1cccc(C(=O)ON=C(c2ccccc2)c2ccncc2)c1`, the inhibition is 3.58% (inactive).

Turning to `O=C(NN=Cc1ccco1)c1cc(=O)[nH]c2ccccc12`, the inhibition was 7.58% (inactive).

For the compound `CCCCCCCCn1c2c(c(=N)c3c1CCC3)CCCC2`, the inhibition was 25.7% (active).

`COc1ccc(C(C)=NNC(=O)CN(c2ccc(OC)cc2)S(=O)(=O)c2ccccc2)cc1`: the inhibition was 3.13% (inactive).

On to `CN(C)/C=C(\C#N)C(=O)NN=Cc1ccccc1`, for which the inhibition is 6.55% (inactive).

Turning to `O=C(CN1CCN(C(=O)c2ccco2)CC1)Nc1ccc2c(c1)OCO2`, the inhibition is 1.43% (inactive).

Regarding `C=CCN1C=C2C(=O)C(C)(OC(=O)CCc3ccccc3)C(=O)C=C2C=C1c1ccc(C#N)cc1` (stereo unspecified), the inhibition is -31% (inactive).

In the case of `Cn1ccc(=Nc2ccc(NC(=O)c3ccc(N=c4ccn(C)c5ccc([N+](=O)[O-])cc45)cc3)cc2)cc1`, the inhibition is 27.5% (active).

`COc1ccc(C=NNc2nncn2N)cc1Br`: the inhibition was 14.1% (inactive).

As for `CCCn1nc(Oc2nc(NC(C)C)nc(N(C)C)n2)ccc1=O`, the inhibition is 6.24% (inactive).

As to `c1coc(-c2nc3nc4ccccc4n3nc2-c2ccco2)c1`, the inhibition was 25.1% (active).

As for `Cc1ccc(C=NNC(=O)CNC(=O)COc2ccccc2)o1`, the inhibition is 6.97% (inactive).

Take `COc1ccc(OCC(=O)NN=C(C)CC(=O)Nc2ccc(OC)cc2[N+](=O)[O-])cc1`: the inhibition is 5.56% (inactive).

In the case of `COc1ccc2ccccc2c1C=NNC(=S)Nc1cc(S(=O)(=O)N2CCOCC2)ccc1N1CCOCC1`, the inhibition is -8.36% (inactive).

For `O=C1NNC(c2ccccc2)=N/C1=C\c1ccc(Cl)cc1`, the inhibition was 21.1% (active).

In the case of `CCCC=NNc1nnc(Cc2ccc(OC)c(OC)c2)c(=O)[nH]1`, the inhibition is 2.12% (inactive).

As to `CC(=NNC(=O)Cc1c[nH]c2ccccc12)c1ccc2ccccc2c1`, the inhibition is -2.68% (inactive).

Take `CC(CC(=O)Nc1cc(C)ccn1)=NNC(=O)c1cccc(C)c1O`: the inhibition is -6.85% (inactive).

With `O=C(NN=Cc1ccc(-c2ccccc2[N+](=O)[O-])o1)C1COc2cc3ccccc3cc2O1` (stereo unspecified), the inhibition was 7.82% (inactive).

Turning to `Cc1ccc(Cn2nnc3c(=O)[nH]c(C4CCN(S(=O)(=O)/C=C/c5ccccc5)CC4)nc32)cc1`, the inhibition is 0.769% (inactive).

Turning to `Cc1ccc(-c2csc(N3CCN(c4cc5c(cc4Cl)nc(-c4ccncc4)n5CCOCCO)CC3)n2)cc1`, the inhibition is -1.15% (inactive).

With `Oc1ccc(C=NNC(=S)Nc2cccnc2)c(O)c1O`, the inhibition is 22.7% (active).

Consider `Cc1nn(-c2ccccc2)c(C)c1C=NNC(=O)c1cccs1`, for which the inhibition was 2.82% (inactive).

As to `COc1ccc(NC(=O)ON=Cc2ccccc2)cc1`, the inhibition is 2.45% (inactive).
